Legend:
L1210 [1] = test: Uptake of a initial concentration of 100 ug/mL of compound in medium by L1210 cells after 10 min expressed as drug concentration in cells; type: functional, cell-based; conditions: Mus musculus
Outline: (§1)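 Cultured L1210 leukemia cells were incubated with drug in medium for set times. Cells were then washed in phosphate buffered saline and lysed by sonication in distilled water. Drug in the lysate was measured by HPLC on a short C18 column with methanol-water (65:35), against a peak-height standard curve that was linear over the range. Experiments were run in duplicate.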

L1210 [2] = test: Uptake of a initial concentration of 100 ug/mL of compound in medium by L1210 cells after 30 min expressed as drug concentration in cells; type: functional, cell-based; conditions: Mus musculus; outline: as §1
L1210 [3] = test: Uptake of a initial concentration of 100 ug/mL of compound in medium by L1210 cells after 60 min expressed as drug concentration in cells; type: functional, cell-based; conditions: Mus musculus; outline: as §1
L1210 [4] = test: Uptake of a initial concentration of 10 ug/mL of compound in medium by L1210 cells after 30 min expressed as drug concentration in cells; type: functional, cell-based; conditions: Mus musculus; outline: as §1
L1210 [5] = test: Uptake of a initial concentration of 10 ug/mL of compound in medium by L1210 cells after 60 min expressed as drug concentration in cells; type: functional, cell-based; conditions: Mus musculus; outline: as §1
L1210 [6] = test: Inhibition of L1210 leukemia cells, after exposure to compound for period of 1 hr; type: functional; conditions: Mus musculus, L1210, 1 h; read-out: ID50 (the source's name)
Outline: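 Soft-agar colony-forming assay using L1210 murine lymphocytic leukemia cells at 4×10^4/mL. Drug exposure was either 1 h or continuous, with continuous dosing done by adding drug to the final plating medium (RPMI 1640, 10% fetal bovine serum, 1% penicillin/streptomycin, 0.3% agar). Read-out is percent survival of colony-forming cells, as the mean of six values (three plates in each of two experiments). ID50 is given as molar concentration.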

L1210 [7] = test: Uptake of a initial concentration of 10 ug/mL of compound in medium by L1210 cells after 10 min expressed as drug concentration in cells; type: functional, cell-based; conditions: Mus musculus; outline: as §1
L1210 [8] = test: The compound was evaluated for survival of L1210 cells, when compound was exposed for a period of 1 hr 1X (10e -5)M conc; type: functional, Mus musculus
Outline: (§2)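 L1210 murine lymphocytic leukemia cells at 4×10^4/mL were exposed to drug for 1 h and then cloned in soft agar. The plating medium was RPMI 1640 with 10% fetal bovine serum, 1% penicillin-streptomycin and 0.3% agar. Read-out was percent survival of colony-forming cells, taken as the mean of six values (three plates in each of two experiments).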

L1210 [9] = test: The compound was evaluated for survival of L1210 cells, when compound was exposed for a period of 1 hr 1X (10e -6)M conc; type: functional, Mus musculus; outline: as §2
L1210 [10] = test: The compound was evaluated for survival of L1210 cells, when compound was exposed for a period of 1 hr 1X (10e -7)Mconc; type: functional, Mus musculus; outline: as §2
L1210 [11] = test: The compound was evaluated for survival of L1210 cells, when compound was exposed for a period of 1 hr 5*(10e -5)M conc; type: functional, Mus musculus; outline: as §2
L1210 [12] = test: The compound was evaluated for survival of L1210 cells, when compound was exposed for a period of […] 1X (10e -7)M conc; type: functional, Mus musculus
Outline: (§3)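 In a soft-agar colony-forming assay, L1210 murine lymphocytic leukemia cells (4×10^4/mL) were exposed to drug continuously, with drug added to the final plating medium. That medium was RPMI 1640 with 10% fetal bovine serum, 1% penicillin-streptomycin and 0.3% agar. Read-out was percent survival of colony-forming cells, given as the mean of six values (three plates, two experiments).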

L1210 [13] = test: The compound was evaluated for survival of L1210 cells, when compound was exposed for a period of […] 1X (10e -8)Mconc; type: functional, Mus musculus; outline: as §3
L1210 [14] = test: The compound was evaluated for survival of L1210 cells, when compound was exposed for a period of […] 1X (10e -9)M conc; type: functional, Mus musculus; outline: as §3
L1210 [15] = test: The compound was evaluated for survival of L1210 cells, when compound was exposed for a period of […] 5*(10e -8)M conc; type: functional, Mus musculus; outline: as §3

Compound	Concentration (L1210 [1]) [µg/mL]	Concentration (L1210 [2]) [µg/mL]	Concentration (L1210 [3]) [µg/mL]	Concentration (L1210 [4]) [µg/mL]	Concentration (L1210 [5]) [µg/mL]	IC50 (L1210 [6]) [µM]	Concentration (L1210 [7]) [µg/mL]	Survival (L1210 [8]) [%]	Survival (L1210 [9]) [%]	Survival (L1210 [10]) [%]	Survival (L1210 [11]) [%]	Survival (L1210 [12]) [%]	Survival (L1210 [13]) [%]	Survival (L1210 [14]) [%]	Survival (L1210 [15]) [%]
CC1=C(N)C(=O)c2c(COC(N)=O)c3n(c2C1=O)CC(N)C3OP(=O)(O)OC[C@H]1O[C@@H](n2ccc(=O)[nH]c2=O)[C@H](O)[C@@H]1O (some centres undefined)	20	20	1	1	2.5	13.3	8	–	–	–	–	–	–	–	–
CC1=C(N)C(=O)c2c(COC(N)=O)c3n(c2C1=O)CC(N)C3OP(=O)(O)OC[C@H]1O[C@@H](n2cc(F)c(=O)[nH]c2=O)C[C@@H]1O (some centres undefined)	–	–	–	–	–	14	–	–	–	–	–	–	–	–	–
CO[C@@]12[C@H](COC(N)=O)C3=C(C(=O)C(C)=C(N)C3=O)N1C[C@@H]1N[C@@H]12.O=c1[nH]c(=O)n([C@H]2C[C@H](O)[C@@H](CO)O2)cc1F	–	–	–	–	–	–	–	1	48	100	2	3	70	84	42
CC1=C(N)C(=O)c2c(COC(N)=O)c3n(c2C1=O)CC(N)C3[18OH] (centres undefined)	–	–	–	–	–	62	–	–	–	–	–	–	–	–	–
O=c1[nH]c(=O)n([C@H]2C[C@H](O)[C@@H](CO)O2)cc1F [FLOXURIDINE]	–	–	–	–	–	–	–	92	94	98	89	62	76	100	68
CO[C@@]12[C@H](COC(N)=O)C3=C(C(=O)C(C)=C(N)C3=O)N1C[C@@H]1N[C@@H]12 [MITOMYCIN]	–	–	–	–	–	3.1	–	1	52	89	2	7	100	98	73
